Experimental data taken from ChEMBL document CHEMBL4014337, “Antimalarial Inhibitors Targeting Serine Hydroxymethyltransferase (SHMT) with in Vivo Efficacy and Analysis of their Binding Mode Based on X-ray Cocrystal Structures” (J Med Chem, 2017).

Columns and labels:
[1] = Partition coefficient, logD of compound at pH 7.4 by HPLC analysis; type: physicochemical; conditions: octanol/water
Method in brief: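 logD at pH 7.4 measured by HPLC.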

[2] = Kinetic solubility of the compound in pH 2 HCl after 30 mins by nephelometry; type: physicochemical; conditions: buffer, pH 2, 0.5 h
[3] = Kinetic solubility of the compound in pH 6.5 phosphate buffer after 30 mins by nephelometry; type: physicochemical; conditions: pH 6.5, 0.5 h
[4] = Cytotoxicity against human HepG2 cells after 72 hrs by CyQuant-Direct reagent based fluorescence assay; type: cell-based
Salmonella typhimurium = assay: Mutagenicity in Salmonella typhimurium TA98 assessed as increase in number of revertant colonies at 1250 to 5000 ug/ml in absence of ariclor-induced rat liver S9 fraction by Ames test relative to control; type: toxicity; conditions: salmonella enterica subsp. enterica serovar typhimurium
Method in brief: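 Ames plate incorporation test run in two independent experiments across five Salmonella strains, with and without metabolic activation. Revertant colonies were counted per plate and compared with concurrent vehicle controls. A reproducible increase of ≥2-fold in revertant colony number over vehicle control was scored as evidence of mutagenicity.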

SMILES	logD [1]	Kinetic_solubility [2]	Kinetic_solubility [3]	IC20 at 72 h [4]	fold change (FC) (Salmonella typhimurium)
Cc1[nH]nc2c1C(c1cc(-c3cccc(C(=O)O)c3)cc(C(F)(F)F)c1)(C(C)C)C(C#N)=C(N)O2 (racemic)	1.8	–	–	–	–
Cc1[nH]nc2c1C(c1cc(N3CC4CCCC4C3)cc(C(F)(F)F)c1)(C(C)C)C(C#N)=C(N)O2 (racemic)	–	Soluble	Soluble	–	–
Cc1[nH]nc2c1C(c1cc(F)cc(-c3ccncc3)c1)(C(C)C)C(C#N)=C(N)O2 (racemic)	–	Soluble	Soluble	–	–
Cc1[nH]nc2c1C(c1cc(F)cc(N3CCC(C(=O)O)CC3)c1)(C(C)C)C(C#N)=C(N)O2 (racemic)	1.2	–	–	–	–
Cc1[nH]nc2c1C(c1cc(-c3cccnc3)cc(C(F)(F)F)c1)(C(C)C)C(C#N)=C(N)O2 (racemic)	–	–	–	18.9 µM	–
Cc1[nH]nc2c1C(c1cc(F)cc(N3CCOCC3)c1)(C(C)C)C(C#N)=C(N)O2 (racemic)	–	Soluble	Soluble	–	–
Cc1[nH]nc2c1C(c1cc(N3CCC(C(=O)O)CC3)cc(C(F)(F)F)c1)(C(C)C)C(C#N)=C(N)O2 (racemic)	1.6	Soluble	Soluble	–	–
Cc1[nH]nc2c1C(c1cc(C#N)cc(-c3cccc(C(=O)O)c3)c1)(C(C)C)C(C#N)=C(N)O2 (racemic)	1.4	–	–	–	–
Cc1[nH]nc2c1C(c1cc(F)cc(-c3cccc(C(=O)O)c3)c1)(C(C)C)C(C#N)=C(N)O2 (racemic)	1.5	Soluble	Soluble	–	>= 2
Cc1[nH]nc2c1C(c1cc(N3CCS(=O)(=O)CC3)cc(C(F)(F)F)c1)(C(C)C)C(C#N)=C(N)O2 (racemic)	–	Soluble	Soluble	–	–
COc1ccc(-c2cc(C(F)(F)F)cc(C3(C(C)C)C(C#N)=C(N)Oc4n[nH]c(C)c43)c2)cc1C(=O)O (racemic)	1.7	Soluble	Soluble	–	–
